Screening results (PubChem BioAssay)
This is a sample that favours compounds with a hit; in the whole collection about 9.6% have one here.
PMI act – increases human mannose-6-phosphate isomerase activity. purified human PMI, coupled resazurin fluorescence, 20 min; hits give high values; 1 = vehicle control, 0 substrate-free wells. activation factor at 20 µM. 190,000 compounds, 0.005% hits;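 active = activation factor of 2 or more at 20 µM, relative to plate controls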
Target sequence (P34949 whole entry, looked up): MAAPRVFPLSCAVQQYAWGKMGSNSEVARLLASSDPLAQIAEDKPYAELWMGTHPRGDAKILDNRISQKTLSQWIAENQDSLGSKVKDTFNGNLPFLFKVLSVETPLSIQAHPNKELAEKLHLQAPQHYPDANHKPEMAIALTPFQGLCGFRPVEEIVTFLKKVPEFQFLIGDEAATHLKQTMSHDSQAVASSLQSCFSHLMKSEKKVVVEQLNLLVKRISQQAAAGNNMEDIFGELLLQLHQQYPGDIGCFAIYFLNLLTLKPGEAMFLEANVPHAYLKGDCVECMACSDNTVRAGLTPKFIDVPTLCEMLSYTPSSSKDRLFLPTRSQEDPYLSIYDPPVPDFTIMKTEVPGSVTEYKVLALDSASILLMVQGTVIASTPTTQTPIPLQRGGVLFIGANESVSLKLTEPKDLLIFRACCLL
bCat KO growth – beta-catenin-lacking colon tumor cell growth suppression | viability, % at 10 µM | HCT116 beta-catenin knockout viability, CellTiter-Glo, 60 h; hits give low values | 140,000 compounds, 1.5% hits | AID 818;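 active = viability at or under a set limit, the compound median less 4 SD, cut at about 6% in these data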
Lmaj promast – Leishmania major promastigote growth inhibition | Leishmania major promastigotes, resazurin fluorescence viability | inhibition, % at 10 µM | 200,000 compounds, 9% hits; in the data active = inhibition above about 50%;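 note: promastigotes grown with compound for 44 hours at 28 °C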
PTEN del growth – suppresses growth of cells with PTEN deletion | HCT116 PTEN-null viability, CellTiter-Glo, 60 h; hits give low values | 140,000 compounds, 1.2% hits | AID 827 | viability, % at 10 µM;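 active = viability at or below a set limit, 4 SD under the median of all tested compounds, cut at about 3.7% in these data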;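 note: PTEN knockout HCT116 line with beta catenin targeted HCT116 as companion control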
PMI act satM6P – activators of human phosphomannose isomerase at near-saturating mannose 6-phosphate. P34949. coupled PMI enzyme assay, resazurin fluorescence, 20 min; hits give high values; 1 = untreated enzyme, 0 = substrate-free blank. activation factor at 20 µM. 190,000 compounds, 0.34% hits. AID 1216;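 active = activation factor of 2 or more at 20 µM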
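Test system: human PMI in coupled enzyme assay; Input: PMI at 15 ng/mL final; Medium: HEPES buffer, pH 7.4; Schedule: 20 min incubation at room temperature; Technique: resorufin fluorescence at Ex 544/Em 590 nm; Compound: 20 µM single dose; Probe or stimulus: Near-saturating mannose-6-phosphate, 1.0 mM.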
Of the large screens only hits and unclear results are named; the others gave an inactive call.

C=C(C)C1CC=C(C)/C(=N/NC(=O)c2ccc(NC(=O)c3cccc(C)c3)cc2)C1 (stereo not drawn)	Lmaj promast 100.0
CCOc1ccc(CCNC(=O)COC(=O)c2ccccc2O)cc1OCC	Lmaj promast 81.6 (no result: bCat KO growth, PTEN del growth)
O=C(Cc1ccc(Cl)cc1)N/N=C/c1ccncc1	none (no result: bCat KO growth, PTEN del growth)
CN(Cc1ccccc1)C(=O)COC(=O)C1=NNC(=O)CC1	Lmaj promast 51.9
Cc1cc(C)c(C)c(S(=O)(=O)N2CCN(CC(=O)NC(=O)NCc3ccccc3)CC2)c1C	none
CCCC(=O)Nc1cccc(Oc2nc(C)cc(C)c2C#N)c1	Lmaj promast 52
C=C(C)C1CC=C(C)/C(=N/NC(=O)COc2cccc(C)c2)C1 (stereo not drawn)	none
CC(C)=N/N=c1\scc(C)n1Cc1ccco1	none (no result: bCat KO growth, PTEN del growth)
CC(O)C(NC=C1C(=O)OC(C)(C)OC1=O)C(=O)O (stereo not drawn)	none (no result: bCat KO growth, PTEN del growth)
O=C(Nc1ccc2c(c1)OCO2)N1CCN(c2ccccc2Cl)CC1	Lmaj promast 80
CCOc1ccc2[nH]c(=O)c(CN(Cc3ccco3)C(CC)c3nnnn3Cc3ccccc3)cc2c1 (stereo not drawn)	none
COCCN(C(=O)c1ccccc1OC1CCN(S(C)(=O)=O)CC1)C(C)C	none (no result: bCat KO growth, PTEN del growth)
Cc1ccc(S(=O)(=O)n2[nH]c(=O)cc2N)cc1	none (no result: bCat KO growth, PTEN del growth)
COc1ccc(C2=NN(C(C#N)c3ccc(OC)c(OC)c3)C(c3ccccc3)C2)cc1 (stereo not drawn)	Lmaj promast 100.0
CC(=O)Nc1ccc(S(=O)(=O)NCC2CCC(C(=O)NC(C)c3ccc4c(c3)OCCO4)CC2)cc1 (stereo not drawn)	none (no result: bCat KO growth, PTEN del growth)
Cc1cc(C)cc(NS(=O)(=O)c2ccc(NC(=S)NC(=O)c3cccs3)cc2)c1	Lmaj promast 95.8
COc1ccc(C(C(=O)NC2CCCC2)N(C(=O)c2snc(-c3ccc(F)cc3)c2N)c2ccc(F)cc2)cc1 (stereo not drawn)	bCat KO growth 5.5, Lmaj promast 71
C/C(=N\OCC(=O)Nc1ccc(F)c(F)c1F)c1cc2ccccc2o1	none
CCC(Oc1ccccc1)C(=O)Nc1nc2ccccc2[nH]1 (stereo not drawn)	Lmaj promast 99.6
CC1CCCN(CCC(=O)Nc2ccc(Br)cc2)C1 (stereo not drawn)	Lmaj promast 53
Cc1cccc(CS(=O)(=O)Cc2ccc(C(=O)NCc3cccs3)o2)c1	none (no result: bCat KO growth, PTEN del growth)
CCCNC(=O)CSc1nnc(-c2ccccc2Br)n1-c1cccc(C(F)(F)F)c1	Lmaj promast 79.4
Cc1ccc(OCC(=O)NCc2cccs2)cc1	none
COC(=O)c1ccc2nc(Nc3nc4ccc(F)cc4s3)sc2c1	none
CC1CCN(S(=O)(=O)c2ccc(Cl)cc2Br)CC1	none
COc1cc(-n2c(=O)c3ccccc3n(CC(=O)c3ccc(F)cc3)c2=O)cc(OC)c1OC	none (no result: bCat KO growth, PTEN del growth)
CN/N=C(\Cc1nc2ccccc2[nH]1)c1ccc([N+](=O)[O-])cc1	none (no result: bCat KO growth, PTEN del growth)
CN1CCN(CCC(=O)Nc2ccc(OCc3ccccc3)cc2)CC1	Lmaj promast 82
CCOc1ccc(S(=O)(=O)Nc2cc(S(=O)(=O)N(CC)CC)ccc2N2CCCC2)cc1	Lmaj promast 95
CCOC(=O)c1c(NC(=O)CN2CCN(C(=O)c3ccco3)CC2)sc2c1CCCC2	Lmaj promast 52
COc1ccc(CCN2C(=O)CC(NNC(=O)c3ccccc3Br)C2=O)cc1OC (stereo not drawn)	Lmaj promast 56.2
S=C(NCCCN1CCOCC1)Nc1ccc(Cl)cc1Cl	Lmaj promast 99.2
Brc1ccc(C2C3=C(Nc4ncnn42)c2ccccc2OC3c2ccncc2)cc1 (stereo not drawn)	Lmaj promast 75
CCCCNC(=O)CSc1nnc(Cc2ccccc2)n1CC	none
CCN(CC)S(=O)(=O)c1ccc(NC(=O)C2CCCN(C(=O)c3ccc(Cl)cc3)C2)cc1 (stereo not drawn)	Lmaj promast 97
CN(C)CCC1Sc2ccccc2Oc2ccccc21 (stereo not drawn)	Lmaj promast 100.3
O=C(Cc1ccccc1F)NCC(c1ccco1)N1CCCCC1 (stereo not drawn)	none (no result: bCat KO growth, PTEN del growth)
CCNC(=S)NNC(=O)c1cc(-c2cccc(C)c2)nc2ccccc12	Lmaj promast 95.0
O=C(c1nc2ncccn2n1)N1CCc2ccccc2C1	Lmaj promast 90.8
